A short description of data set [1]: Antioxidant activity assessed as DPPH radical scavenging activity incubated for 5 mins by microplate spectrophotometry. The data set is classed as physicochemical. (In general: DPPH is a stable violet radical that fades when it is reduced.)
The nature of data set [2]: Inhibition of Saccharomyces cerevisiae alpha-glucosidase using 4-NPGP substrate assessed as reduction in 4-nitrophenol release pre-incubated for 10 mins before substrate addition by microplate reader based assay. Summed up:
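Test compound at 0 to 100 µM premixed with enzyme in 100 mM phosphate buffer, pH 7.0, and held 30 °C for 10 min. Then 12.5 mM 4-NPGP (stock) added and 4-nitrophenol release read at 405 nm. IC50 is the concentration inhibiting 50% of α-glucosidase activity.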

The nature of data set [3]: Antioxidant activity assessed as DPPH radical scavenging activity. The data set is classed as physicochemical. A digest of the protocol: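 Compound dissolved in MeOH (0 to 100 µM), mixed with 0.1 mM DPPH, 150 µL final mixture, 37 °C for 5 min; absorbance at 517 nm; IC50 derived from DPPH scavenging.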
Data set [4] can be described thus: Inhibition of Saccharomyces cerevisiae alpha-glucosidase. A digest of the protocol:
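Compound (0 to 100 µM) premixed with 100 mM phosphate buffer pH 7.0, 30 °C for 10 min; 12.5 mM 4-nitrophenyl glucopyranoside substrate then added; 4-nitrophenol release read at 405 nm; resveratrol and quercetin as positive controls; IC50 = concentration giving 50% inhibition.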

Data set [5] is described as follows: Mixed type inhibition of Saccharomyces cerevisiae alpha-glucosidase using 4-NPGP substrate assessed as equilibrium constant for binding to enzyme-4-NPGP complex by measuring reduction in 4-nitrophenol release pre-incubated for 10 mins before substrate addition by Dixon plot analysis.
The subject of data set [6] is Saccharomyces cerevisiae. The data set can be described thus: Mixed type inhibition of Saccharomyces cerevisiae alpha-glucosidase using 4-NPGP substrate assessed as reduction in 4-nitrophenol release pre-incubated for 10 mins before substrate addition by Dixon plot analysis.
In data set [7] the test system is Saccharomyces cerevisiae. Description: Mixed type inhibition of Saccharomyces cerevisiae alpha-glucosidase using 4-NPGP substrate assessed as reduction in 4-nitrophenol release pre-incubated for 10 mins before substrate addition by Lineweaver-Burk plot analysis. A digest of the protocol:
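Double-reciprocal (Lineweaver-Burk) analysis of initial velocities, taken as A405 rate/min, across increasing 4-NPGP concentrations. Inhibitor present at 0, 0.25, 0.5 and 1.0 µM. Run in pH 7.0 phosphate buffer at 30 °C to assign inhibition mode.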

Data set [8] is described as follows: Mixed type inhibition of Saccharomyces cerevisiae alpha-glucosidase using 4-NPGP substrate assessed as equilibrium constant for binding to enzyme by measuring reduction in 4-nitrophenol release pre-incubated for 10 mins before substrate addition by Dixon plot analysis.

The source made the active and inactive calls. The rule behind the calls is not given here.

On to `Oc1cc(-c2cc3ccccc3o2)cc(O)c1O`, for which the values for the IC50 in data set [1] and in data set [2] were 10.8 µM and 8.2 µM, respectively.
For `Oc1cc(-c2cc3ccccc3o2)c(Br)c(O)c1O`, in that order: 18 µM and 8.5 µM.
Turning to `Oc1ccc(-c2cc3cc(Br)cc(O)c3o2)cc1`, the IC50 in data set [1] was greater than 100 µM; in data set [2], 29.8 µM.
Regarding `Oc1ccc(/C=C/c2cc(O)cc(O)c2)cc1` [RESVERATROL], the IC50 in data set [3] worked out at 38 µM; in data set [4], 27.9 µM; in data set [1], 63.5 µM; in data set [2], 31.1 µM.
As for `Oc1cc(Br)c(-c2cc3ccccc3o2)cc1O`, the figures for the IC50 in data set [1] and in data set [2] were 33.8 µM and 7.7 µM, respectively.
Regarding `CCOC(=O)/C=C/c1cc(O)c2oc(-c3cc(O)c(O)c(O)c3)cc2c1`, the figures for the Ki in data set [5] and in data set [8] were 11.8 µM and 3.19 µM, respectively. The IC50 in data set [1] came out at 11.7 µM; in data set [2] it was 2 µM. The inhibition result in data set [6] and in data set [7] was “Active” throughout.
As to `O=c1c(O)c(-c2ccc(O)c(O)c2)oc2cc(O)cc(O)c12` [QUERCETIN], the IC50 in data set [3] came to 9.1 µM; in data set [4], 5.3 µM; in data set [1] it was 6 µM; in data set [2], 6.6 µM.
As to `Oc1cc(Br)c(-c2cc3cccc(O)c3o2)cc1O`, the IC50 was found to be 20.6 µM in data set [1] and 7.1 µM in data set [2].
The corresponding values for `Oc1cc(-c2cc3cccc(O)c3o2)cc(O)c1O` are 12.8 µM and 9.2 µM.
For `Oc1cc(Br)c(-c2cc3c(Br)ccc(O)c3o2)cc1O`, in that order: 7.8 µM and 6.4 µM.
For `COc1cc(-c2cc3cc(Br)cc(OC)c3o2)cc(OC)c1OC`, in that order: greater than 100 µM and greater than 100 µM.
Take `Oc1cc(-c2cc3c(Br)ccc(O)c3o2)c(Br)c(O)c1O`: the IC50 in data set [1] worked out at 19.4 µM; in data set [2], 12.4 µM.
For the molecule `CCOC(=O)/C=C/c1ccc(O)c2oc(-c3ccc(O)c(O)c3)cc12`, the values for the IC50 in data set [1] and in data set [2] were 16.8 µM and 8.9 µM, respectively.
As for `CCOC(=O)/C=C/c1cc(OC)c(OC)cc1-c1cc2cccc(OC)c2o1`, the IC50 in data set [1] and in data set [2] was greater than 100 µM in each case.
As to `Oc1ccc(-c2cc3cc(Br)cc(O)c3o2)cc1O`, the IC50 was determined as 28.6 µM in data set [1] and 7.5 µM in data set [2].
For `Oc1ccc(-c2cc3c(Br)ccc(O)c3o2)cc1O`, in that order: 18.4 µM and 6.4 µM.
The corresponding values for `Oc1cc(-c2cc3cc(Br)cc(O)c3o2)cc(O)c1O` are 14.6 µM and 3 µM.
For `CCOC(=O)/C=C/c1cc(O)c(O)cc1-c1cc2cccc(O)c2o1`, in that order: 26.2 µM and 5.5 µM.
With `COc1ccc(-c2cc3cccc(OC)c3o2)cc1OC`, the IC50 in data set [1] and in data set [2] was greater than 100 µM each time.
Take `CCOC(=O)/C=C/c1cc(O)c2oc(-c3ccc(O)c(O)c3)cc2c1`: the IC50 in data set [1] is 25.4 µM; in data set [2] it was 23.8 µM.
For `COc1cc(Br)c(-c2cc3cccc(OC)c3o2)cc1OC`, in that order: greater than 100 µM and greater than 100 µM.
As to `Oc1ccc(-c2cc3cccc(O)c3o2)cc1O`, the values for the Ki in data set [5] and in data set [8] were 13.7 µM and 4.21 µM, respectively. Also, the IC50 in data set [1] was determined as 18.5 µM; in data set [2], 1.9 µM. Further, the inhibition entry in data set [6] and in data set [7] was “Active” each time.

In general, IC50 refers to the point on the concentration scale where inhibition reaches its midpoint. Usually Ki stands for the dissociation constant of the complex between target and ligand, obtained from inhibition or displacement.
